# Source: ChEMBL document CHEMBL1221182, “Functional characterization of IRESes by an inhibitor of the RNA helicase eIF4A” (Nat Chem Biol, 2006)
# Active and inactive are the calls of the source. The rule behind the calls is not given here.
# Key:
# [1] = biological target: Eukaryotic initiation factor 4A-I (Mus musculus, UniProt P60843); assay: Inhibition of eIF4A-mediated cap-dependent protein synthesis in FF-HCV-Ren mRNA transfected Swiss mouse Krebs2 cell extract by [35S]methionine metabolic labeling study
# Outline: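 Cell-free translation in Krebs-2 extracts programmed with capped bicistronic FF-HCV-Ren transcript: cap-dependent firefly cistron, HCV IRES-driven renilla cistron. Final mRNA 5 µg ml⁻¹, K⁺ 100 mM, compound titrated. Controls carry a matched final DMSO level. Products labeled with [³⁵S]methionine, separated by 10% SDS-PAGE, and autoradiographed. Luciferase activities are read by luminometer and expressed relative to vehicle reactions.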
# HeLa [2] = assay: Disruption of polyribosmes in human HeLa cells at 1 uM after 20 mins; assay type: functional, cell-based
# [3] = Inhibition of DED1-mediated helicase activity by helicase assay
# Outline: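 Helicase assay used the RNA-1/11 duplex with 25 nM Ded1p and 1 mM ATP. Products were separated on gels, dried, and exposed to film at -80 °C for 12 h.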
# [4] = biological target: Eukaryotic initiation factor 4A-I (Homo sapiens) (UniProt P60842); assay: Inhibition of eIF4A interaction with mRNA cap structure in presence of 0.6 mM m7 GDP at 50 uM by chemical cross-linking assay
# Outline: (§1)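 Oxidized ³²P cap-labelled CAT mRNA was chemically cross-linked in reactions with 0.9 mM ATP. Protein sources were 1 µg recombinant eIF4A_I, 0.7 µg native eIF4F, or an initiation factor preparation. Competitors were 0.6 mM m⁷GDP or GDP; compound was 50 µM. Samples were RNase A-treated, resolved by SDS-PAGE, and autoradiographed.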
# [5] = biological target: Eukaryotic translation initiation factor 4B (Homo sapiens) (UniProt P23588); assay: Inhibition of eIF4B interaction with mRNA cap structure in presence of 0.6 mM m7GDP at 50 uM by chemical cross-linking assay; outline: as §1
# Nucleic Acid [6] = assay: Inhibition of PTV-1 IRES-mediated translation in Swiss mouse Krebs2 extract transfected with bicistronic mRNA by [35S]methionine metabolic labeling study; details: Porcine teschovirus 1
# Outline: (§2)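 In vitro translation in Krebs-2 extracts programmed with capped bicistronic transcripts at 5 µg ml⁻¹ mRNA and 100 mM K⁺ final. Firefly and renilla luciferase activities read by luminometer. Alternatively, [³⁵S]methionine-labelled products were run on 10% SDS gels and autoradiographed. Control reactions held the same final DMSO level as the compound reactions.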
# [7] = biological target: Eukaryotic initiation factor 4A-I (Homo sapiens) (UniProt P60842); assay: Induction of eIF4A to [alpha-32P]ATP cross linking relative to control
# Outline: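 [α-³²P]ATP (2.5 µCi) was UV cross-linked to 1 µg recombinant eIF4A_I or 0.7 µg native eIF4F, with 0.5% DMSO or 50 µM compound. Samples were run on SDS-PAGE and autoradiographed at -70 °C for 12 h. Four experiments.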
# [8] = biological target: Eukaryotic initiation factor 4A-I (Oryctolagus cuniculus) (UniProt P29562); assay: Inhibition of eIF4A-mediated cap-dependent protein synthesis in rabbit reticulocyte lysate transfected with FF-HCV-Ren mRNA by [35S]methionine metabolic labeling study
# Outline: (§3)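 Rabbit reticulocyte lysate or wheat germ extract translations were run to kit instructions. Control reactions carried the same final DMSO concentration as the compound-containing reactions.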
# HeLa [9] = assay: Growth inhibition of human HeLa cells at 80 nM after 24 hrs; assay type: functional, cell-based
# [10] = biological target: Eukaryotic initiation factor 4A-I (Homo sapiens) (UniProt P60842); assay: Inhibition of eIF4A RNA binding activity in presence of 0.6 mM m7GDP at 50 uM; outline: as §1
# [11] = system: Internal ribosome entry site (IRES); assay: Inhibition of HCV IRES-mediated protein synthesis in FF-HCV-Ren mRNA transfected Swiss mouse Krebs2 cell extract at 50 uM by [35S]methionine metabolic labeling study; details: Hepacivirus hominis; outline: as §2
# HeLa [12] = assay: Inhibition of protein synthesis in human HeLa cells at 1 uM by [35S]methionine metabolic labeling study; assay type: functional, cell-based
# [13] = biological target: Eukaryotic initiation factor 4A-I (Homo sapiens) (UniProt P60842); assay: Inhibition of eIF4A binding to 32p cap-labeled mRNA at 50 uM; outline: as §1
# HeLa [14] = assay: Inhibition of protein synthesis in human HeLa cells after 50 mins by [35S]methionine metabolic labeling study; assay type: functional, cell-based
# [15] = biological target: Eukaryotic initiation factor 4A-I (Homo sapiens) (UniProt P60842); assay: Inhibition of eIF4A-mediated helicase activity by helicase assay
# Outline: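 Helicase assay used the RNA-1/11 duplex with 0.4 µM recombinant eIF4A_I and 1 mM ATP. Products were separated on gels, dried, and exposed to film at -80 °C for 12 h.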
# Oryctolagus cuniculus = species on record: Oryctolagus cuniculus; assay: Inhibition of 80S ribosome complex formation in rabbit reticulocyte lysate in presence of 600 uM cyclohexamide assessed as increase in unbound mRNA at 50 uM; assay type: functional
# Outline: (§4)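 ³²P-labelled CAT mRNA was incubated 10 min in wheat germ extract or rabbit reticulocyte lysate. Additions were 600 µM cycloheximide, 1 mM GMP-PNP, and 50 µM compound or vehicle. Mixtures were sedimented through 10–30% glycerol gradients at 200,000g for 3.5 h. Fraction radioactivity was measured by scintillation counting.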
# [16] = biological target: Eukaryotic initiation factor 4A-I (Mus musculus) (UniProt P60843); assay: Inhibition of eIF4A-mediated cap-dependent translation in Swiss mouse Krebs2 extract transfected with bicistronic mRNA by [35S]methionine metabolic labeling study; outline: as §2
# HeLa [17] = assay: Inhibition of RNA synthesis in human HeLa cells assessed as [3H] Uridine incorporation at 1 uM by scintillation counting; assay type: functional, cell-based
# [18] = biological target: Eukaryotic translation initiation factor 4E (Homo sapiens) (UniProt P06730); assay: Inhibition of eIF4E interaction with mRNA cap structure in presence of 0.6 mM m7 GDP at 50 uM by chemical cross-linking assay; outline: as §1
# [19] = biological target: Eukaryotic initiation factor 4A-I (Mus musculus) (UniProt P60843); assay: Inhibition of eIF4A-mediated cap-dependent protein synthesis in Swiss mouse Krebs2 extract transfected with FF-HCV-Ren mRNA in presence of recombinant eIF4AIf by [35S]methionine metabolic labeling study
# Outline: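 Krebs-2 translation programmed with FF-HCV-Ren mRNA at 5 µg ml⁻¹ mRNA and 100 mM K⁺ final. Conditions were 0.4 µM compound or 0.004% DMSO, with or without 2.2 µM recombinant eIF4A_If. [³⁵S]methionine products were resolved by SDS-PAGE and autoradiographed. Translational efficiency was taken relative to luciferase from vehicle controls. Three experiments; s.e.m.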
# Nucleic Acid [20] = assay: Inhibition of CrPV IRES-mediated translation in Swiss mouse Krebs2 extract transfected with bicistronic mRNA by [35S]methionine metabolic labeling study; outline: as §2
# Nucleic Acid [21] = assay: Inhibition of EMCV IRES-mediated translation in Swiss mouse Krebs2 extract transfected with bicistronic mRNA by [35S]methionine metabolic labeling study; details: Encephalomyocarditis virus; outline: as §2
# HeLa [22] = assay: Inhibition of DNA synthesis in human HeLa cells assessed as [3H] thymidine incorporation at 1 uM by scintillation counting; assay type: functional, cell-based
# Triticum aestivum = assay: Inhibition of 48S ribosome complex formation in wheat germ extract in presence of 1 mM GMP-PNP assessed as increase in unbound mRNA at 50 uM; assay type: functional; outline: as §4
# Escherichia coli = assay: Inhibition of eIF4A-mediated cap-dependent protein synthesis in Escherichia coli S30 extract transfected with FF-HCV-Ren mRNA at 50 uM by [35S]methionine metabolic labeling study
# [23] = biological target: Eukaryotic translation initiation factor 4E (Homo sapiens) (UniProt P06730); assay: Inhibition of eIF4E RNA binding activity in presence of 0.6 mM m7GDP at 50 uM; outline: as §1
# [24] = biological target: Eukaryotic initiation factor 4A (Triticum aestivum) (UniProt P41378); assay: Inhibition of eIF4A-mediated cap-dependent protein synthesis in wheat germ extract transfected with FF-HCV-Ren mRNA by [35S]methionine metabolic labeling study; outline: as §3
# HeLa [25] = assay: Inhibition of protein synthesis in human HeLa cells at 1 uM after 60 mins by [35S]methionine metabolic labeling study; assay type: functional, cell-based
# [26] = biological target: Eukaryotic initiation factor 4A-I (Homo sapiens) (UniProt P60842); assay: Inhibition of eIF4A RNA-dependent ATPase activity assessed as rate of ATP hydrolysis
# Outline: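 Recombinant murine eIF4A_I (4.5 µg) was expressed in E. coli BL21(DE3) and purified by Ni-NTA and Q-Sepharose. It was incubated with 1 µM [γ-³²P]ATP and 2.5 µM poly(U). Hydrolysis was quantified by phosphorimager. Rate was plotted against compound concentration relative to 0.5% DMSO.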
# Nucleic Acid [27] = assay: Inhibition of polio virus IRES-mediated translation in Swiss mouse Krebs2 extract transfected with bicistronic mRNA by [35S]methionine metabolic labeling study; details: Enterovirus C; outline: as §2
# Sequence of Eukaryotic initiation factor 4A-I (P60843 whole entry): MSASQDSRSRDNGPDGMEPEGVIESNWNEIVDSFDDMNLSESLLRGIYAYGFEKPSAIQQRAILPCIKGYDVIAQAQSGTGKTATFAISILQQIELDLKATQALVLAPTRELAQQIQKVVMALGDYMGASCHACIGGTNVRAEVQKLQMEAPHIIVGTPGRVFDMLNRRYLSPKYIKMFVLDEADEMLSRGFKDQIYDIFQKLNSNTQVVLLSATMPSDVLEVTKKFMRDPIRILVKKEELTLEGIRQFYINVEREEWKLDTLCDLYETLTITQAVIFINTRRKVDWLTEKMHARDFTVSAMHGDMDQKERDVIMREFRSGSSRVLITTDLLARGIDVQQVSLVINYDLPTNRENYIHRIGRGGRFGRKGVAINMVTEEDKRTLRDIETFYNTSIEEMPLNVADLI
# Sequence of Eukaryotic initiation factor 4A-I (Homo sapiens) (P60842 whole entry): as the sequence (P60843 whole entry) above
# Sequence of Eukaryotic translation initiation factor 4E (Homo sapiens) (P06730 whole entry): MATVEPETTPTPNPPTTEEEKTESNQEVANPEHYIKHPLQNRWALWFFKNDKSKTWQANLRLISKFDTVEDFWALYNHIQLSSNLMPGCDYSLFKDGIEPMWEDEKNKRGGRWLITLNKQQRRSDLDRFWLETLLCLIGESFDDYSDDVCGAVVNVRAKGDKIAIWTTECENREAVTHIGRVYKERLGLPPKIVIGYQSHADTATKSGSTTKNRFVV
# Sequence of Eukaryotic initiation factor 4A-I (Mus musculus) (P60843 whole entry): as the sequence (P60843 whole entry) above
# Sequence of Eukaryotic translation initiation factor 4B (Homo sapiens) (P23588 whole entry): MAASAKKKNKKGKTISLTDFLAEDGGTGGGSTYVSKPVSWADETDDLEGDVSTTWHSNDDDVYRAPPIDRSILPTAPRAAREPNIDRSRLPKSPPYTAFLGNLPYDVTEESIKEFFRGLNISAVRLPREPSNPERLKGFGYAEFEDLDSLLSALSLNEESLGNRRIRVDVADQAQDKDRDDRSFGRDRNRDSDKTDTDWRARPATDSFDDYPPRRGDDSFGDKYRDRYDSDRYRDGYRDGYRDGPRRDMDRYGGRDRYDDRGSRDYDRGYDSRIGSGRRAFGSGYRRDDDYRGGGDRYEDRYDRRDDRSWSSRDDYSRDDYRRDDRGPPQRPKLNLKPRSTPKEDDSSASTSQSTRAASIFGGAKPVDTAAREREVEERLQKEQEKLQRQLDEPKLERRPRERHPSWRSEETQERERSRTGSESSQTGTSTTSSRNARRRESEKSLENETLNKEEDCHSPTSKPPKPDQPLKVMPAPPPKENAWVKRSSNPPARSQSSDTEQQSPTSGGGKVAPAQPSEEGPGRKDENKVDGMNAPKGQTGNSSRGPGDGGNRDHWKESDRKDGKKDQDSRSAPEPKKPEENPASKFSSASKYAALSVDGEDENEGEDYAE
# Sequence of Eukaryotic initiation factor 4A-I (Oryctolagus cuniculus) (P29562 whole entry): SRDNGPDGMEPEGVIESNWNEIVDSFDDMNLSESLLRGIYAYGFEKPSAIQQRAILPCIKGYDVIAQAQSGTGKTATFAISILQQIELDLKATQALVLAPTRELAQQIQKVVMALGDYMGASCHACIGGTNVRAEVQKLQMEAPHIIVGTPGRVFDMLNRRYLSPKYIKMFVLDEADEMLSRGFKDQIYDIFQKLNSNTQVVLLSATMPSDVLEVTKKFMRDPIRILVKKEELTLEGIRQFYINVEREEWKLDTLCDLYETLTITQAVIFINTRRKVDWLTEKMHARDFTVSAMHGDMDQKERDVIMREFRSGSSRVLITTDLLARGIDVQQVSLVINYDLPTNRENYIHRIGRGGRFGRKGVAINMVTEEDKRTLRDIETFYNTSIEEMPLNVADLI
# Sequence of Eukaryotic initiation factor 4A (Triticum aestivum) (P41378 whole entry): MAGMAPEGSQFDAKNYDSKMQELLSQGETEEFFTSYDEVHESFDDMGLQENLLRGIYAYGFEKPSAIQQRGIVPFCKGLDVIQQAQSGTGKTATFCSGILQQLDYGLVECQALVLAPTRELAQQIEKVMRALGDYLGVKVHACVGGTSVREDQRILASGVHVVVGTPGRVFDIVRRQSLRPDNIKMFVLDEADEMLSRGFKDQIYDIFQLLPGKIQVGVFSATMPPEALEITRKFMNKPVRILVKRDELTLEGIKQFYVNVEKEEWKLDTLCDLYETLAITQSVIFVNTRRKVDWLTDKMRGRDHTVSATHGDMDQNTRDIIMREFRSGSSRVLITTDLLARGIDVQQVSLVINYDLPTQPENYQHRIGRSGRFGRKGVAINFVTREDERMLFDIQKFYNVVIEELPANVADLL
compound,measurement,setting,value
CC(=O)O[C@@H]1CC[C@@]2(C)[C@@H](CC[C@@H]3[C@@H]2[C@@H](OC(C)=O)C[C@@]2(C)[C@H]3C[C@@H]3O[C@]4(C[C@H](C)C(C)(C)O4)[C@](C)(O)[C@@H]32)C1,IC50,[1],> 100 µM
CC(=O)O[C@H]1C[C@@H]2CC[C@@H]3[C@H]([C@@H](O)C[C@@]4(C)[C@H]3C[C@@H]3O[C@@]5(C[C@H](C)C(C)(C)O5)[C@](C)(O)[C@@H]34)[C@@]2(C)C[C@H]1O,IC50,[1],1.7 µM
C[C@H]1C[C@@]2(O[C@H]3C[C@H]4[C@@H]5CC[C@H]6C[C@H](O)CC[C@]6(C)[C@H]5[C@@H](O)C[C@]4(C)[C@H]3[C@@]2(C)O)OC1(C)C [HIPPURISTANOL],inhibition,HeLa [2],Active
same,inhibition,[3],inactive
same,inhibition,[4],Active
same,inhibition,[5],Active
same,inhibition,Nucleic Acid [6],Active
same,fold change (FC),[7],2
same,inhibition,[8],Active
same,inhibition,HeLa [9],Active
same,inhibition,[10],Active
same,inhibition,[11],inactive
same,inhibition,HeLa [12],Active
same,IC50,[1],0.4 µM
same,inhibition,[13],Active
same,inhibition,HeLa [14],Active
same,inhibition,[15],Active
same,inhibition,Oryctolagus cuniculus,Active
same,inhibition,[16],Active
same,inhibition,HeLa [17],Active
same,inhibition,[18],inactive
same,inhibition,[19],Active
same,inhibition,Nucleic Acid [20],inactive
same,inhibition,Nucleic Acid [21],Active
same,inhibition,HeLa [22],Active
same,inhibition,Triticum aestivum,Active
same,inhibition,Escherichia coli,Active
same,inhibition,[23],inactive
same,inhibition,[24],Active
same,inhibition,HeLa [25],Active
same,inhibition,[26],Active
same,inhibition,Nucleic Acid [27],Active
CC(=O)O[C@@H]1CC[C@@]2(C)[C@@H](CC[C@@H]3[C@@H]2[C@@H](O)C[C@@]2(C)[C@H]3C[C@@H]3O[C@]4(C[C@H](C)C(C)(C)O4)[C@](C)(O)[C@@H]32)C1,IC50,[1],> 100 µM
CC(=O)O[C@@H]1CC[C@@]2(C)[C@@H](CC[C@@H]3[C@@H]2[C@@H](O)C[C@]24[C@H](O)O[C@]5(C)[C@H]2[C@H](C[C@@H]34)O[C@]52C[C@H](C)C(C)(C)O2)C1 [HIPPURISTANOHEMIACETAL],IC50,[1],91 µM
CC(=O)O[C@H]1C[C@@H]2CC[C@@H]3[C@H]([C@@H](O)C[C@@]4(C)[C@H]3C[C@@H]3O[C@]5(C[C@H](C)C(C)(C)O5)[C@](C)(O)[C@@H]34)[C@@]2(C)C[C@H]1O,IC50,[1],52 µM
CC(=O)O[C@@H]1C[C@@]2(C)[C@@H](CC[C@@H]3[C@@H]2[C@@H](O)C[C@@]2(C)[C@H]3C[C@@H]3O[C@@]4(C[C@H](C)C(C)(C)O4)[C@](C)(O)[C@@H]32)C[C@@H]1O,IC50,[1],1.5 µM
CC(=O)O[C@@H]1CC[C@@]2(C)[C@@H](CC[C@@H]3[C@@H]2[C@@H](O)C[C@@]2(C)[C@H]3C[C@@H]3O[C@@]4(C[C@H](C)C(C)(C)O4)[C@](C)(O)[C@@H]32)C1,IC50,[1],10 µM
C[C@H]1C[C@]2(O[C@H]3C[C@H]4[C@@H]5CC[C@H]6C[C@H](O)CC[C@]6(C)[C@H]5C(=O)C[C@]4(C)[C@H]3[C@@]2(C)O)OC1(C)C,IC50,[1],> 100 µM
